In article PMC6304448 (Heliyon, 2018) one finds IC50 and IC90 data, which are given here for two compounds.

Structures are written as SMILES. Converted amounts (≈) assume the structure as drawn.

What all share (type): cell-based
The test system of data set [1] is Leishmania donovani promastigotes. Nature of the data set: Antileishmanial assay. Particulars: 72 h; for IC50: read-out: antileishmanial activity IC50; for IC90: read-out: antileishmanial activity IC90. An outline of the steps: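 Leishmania donovani promastigote or axenic amastigote cultures at 2 × 10⁶ cells/ml were exposed to test compound and incubated at 26 °C for 72 hours. Growth was read by AlamarBlue. Pentamidine and amphotericin B served as positive controls. IC₅₀ and IC₉₀ were computed from dose-response curves.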

Data set [2] concerns chloroquine sensitive (D6, Sierra Leone) strain of Plasmodium falciparum. The data set can be described thus: Antimalarial assay. The note with it: D6, 72 h, read-out: antimalarial activity IC50. The essentials:
(§1)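 Test compound was dissolved in DMSO (2 mg/ml stock) and serially diluted. It was then added to P. falciparum culture (2% parasitemia, 2% hematocrit) in RPMI 1640 with 10% human serum and 60 μg/mL amikacin. Plates were held under 90% N₂/5% O₂/5% CO₂ at 37 °C for 72 hours. Parasite LDH was assayed with Malstat reagent for 30 min, then NBT/PES for 1 h in the dark. The reaction was stopped with 5% acetic acid and read at 650 nm. Chloroquine and artemisinin were positive controls and DMSO (0.25%) the negative control. IC₅₀ came from percent growth versus concentration curves.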

In data set [3] the test system is chloroquine resistant (W2, Indo China) strain of Plasmodium falciparum. The data set can be described thus: Antimalarial assay. Particulars: W2, 72 h, read-out: antimalarial activity IC50. An outline of the steps: as §1
Data set [4] in a line: In-vitro cytotoxicity assay. The note with it: African green monkey, VERO cells (mammalian kidney fibroblasts, ATCC). The essentials:
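VERO cells were seeded at 25,000 cells/well and incubated for 24 h. Test compound was added at a range of concentrations and incubated a further 48 h. Viable cells were quantified by a modified Neutral Red uptake method. Doxorubicin was the positive control and DMSO the negative control. IC₅₀ was derived from dose-response curves.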

The IC50 is the concentration needed to halve the response being measured. As a reminder, the IC90 is the concentration at which the effect reaches the 90% level. On to `O=C1CC(O)C2(O)c3c(ccc(O)c31)-c1ccc(O)c3c1C2C1OC1C3O` (stereo not shown) [Compound 1, 3,6,6a,9,10-pentahydroxy-7,8-epoxy-4-oxo-4,5,6,6a,6b,7,8,9-octahydroperylene], for which, in data set [1], the IC50 turned out to be 2.55 µg/mL (≈ 6.92 µM) and the IC90 came out at 8.28 µg/mL (≈ 22.5 µM).
In the case of `O=C1CC(O)C2c3c(ccc(O)c31)-c1ccc(O)c3c1C2(O)C(O)CC3=O` (stereo not shown) [Compound 2, 3,6,6a,7,10-pentahydroxy-4,9-dioxo-4,5,6,6a,6b,7,8,9-octahydroperylene], the IC50 in data set [1] was found to be 4.4 µg/mL (≈ 11.9 µM); in data set [2] it was 4.24 µg/mL (≈ 11.5 µM); in data set [3], 3.65 µg/mL (≈ 9.91 µM). For the same compound, in data set [1], the IC90 is 9.54 µg/mL (≈ 25.9 µM). In data set [4], this compound returned an IC50 at 48 h of 3.59 µg/mL (≈ 9.75 µM).
